Experiments:
Plasmodium falciparum [1] = assay: Antiprotozoal activity against erythrocytic stage of Plasmodium falciparum NF54 after 48 hrs by [3H]- hypoxanthine incorporation assay; format: functional
Method in brief: (§1)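 In vitro tests against P. falciparum NF54, T. cruzi, T. b. rhodesiense and L. donovani, with cytotoxicity on rat skeletal myoblast L6 host cells.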

[2] = Induction of apoptosis in human INA-6 cells after 3 days by V-FITC/ propidium iodide staining-based flow cytometric analysis; format: functional, cell-based
Method in brief: (§2)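 INA-6 multiple myeloma cells, or mononuclear cells from the peripheral blood of healthy donors, exposed to a range of concentrations for 3 d, with melphalan as reference. Cells stained 10 min with annexin V-FITC and PI in HEPES binding buffer pH 7.4 (140 mM NaCl, 2.5 mM CaCl2), then analysed by flow cytometry. The annexin/PI double-negative fraction counted as viable, and EC50 derived from dose-response curves.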

[3] = Selectivity index, ratio of IC50 for rat L6 cells to IC50 for erythrocytic stage of Plasmodium falciparum NF54; format: toxicity; conditions: read-out: Ratio IC50
Method in brief: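 Ratio of the L6 cell IC50 to the P. falciparum IC50. Each IC50 is the mean of two independent assays.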

Trypanosoma cruzi = assay: Antiprotozoal activity against trypomastigote stage of Trypanosoma cruzi Tulahuen C2C4 infected in rat L6 cells using preincubated for 96 hrs by CPRG/Nonidet-based inverted microscopy; format: functional, cell-based; method in brief: as §1
L6 = assay: Cytotoxicity against rat L6 cells after 72 hrs by Alamar Blue assay; format: cell-based; conditions: L6, 72 h; method in brief: as §1
Leishmania donovani = assay: Antiprotozoal activity against amastigote form of Leishmania donovani MHOM/ET/67/L82 after 72 hrs by Alamar Blue assay; format: functional; conditions: MHOM/ET/67/L82, 72 h; method in brief: as §1
[4] = system: Trypanosoma brucei rhodesiense; assay: Antiprotozoal activity against patient derived Trypanosoma brucei rhodesiense STIB 900 bloodstream form after 72 hrs by Alamar Blue assay; format: functional; conditions: STIB 900, 72 h; method in brief: as §1
PBMC = assay: Induction of apoptosis in human PBMC after 3 days by V-FITC/ propidium iodide staining-based flow cytometric analysis; format: cell-based; conditions: 72 h; method in brief: as §2
CCRF-CEM [5] = assay: Growth inhibition of human CCRF-CEM cells at 10 uM by resazurin assay relative to control; format: functional; conditions: read-out: GI
Method in brief: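 Drug-sensitive CCRF-CEM leukemia cells treated at a single concentration of 10 μM, with doxorubicin as reference and DMSO vehicle (under 1.0%) as negative control. Viability read by resazurin fluorescence (ex 544, em 590 nm) relative to untreated cells. Three independent experiments, six parallel measurements each.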

ADR5000 cell line = assay: Growth inhibition of human multi-drug resistant CEM/ADR5000 cells by resazurin assay; format: functional, cell-based
Method in brief: (§3)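 CCRF-CEM cells and the P-glycoprotein-overexpressing multidrug-resistant subline CEM/ADR5000 treated over a range of concentrations, with doxorubicin as positive control and DMSO (under 1.0%) as negative control. Resazurin fluorescence read at ex 544/em 590 nm against untreated cells. IC50 taken from a calibration curve by linear regression. Mean ± SD of three independent experiments, six parallel measurements each.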

[6] = Resistance index, ratio of IC50 for human CEM/ADR5000 cells to IC50 for human CCRF-CEM cells; format: functional
Method in brief: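 Degree of resistance is the IC50 for CEM/ADR5000 divided by the IC50 for CCRF-CEM. Both come from resazurin viability dose-response curves over three independent experiments.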

CCRF-CEM [7] = assay: Growth inhibition of human CCRF-CEM cells by resazurin assay; format: functional, cell-based; method in brief: as §3
[8] = Selectivity index, ratio of IC50 for rat L6 cells to IC50 for erythrocytic stage of chloroquine and pyrimethamine resistant Plasmodium falciparum K1; format: toxicity; conditions: read-out: Ratio IC50
Method in brief: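 Selectivity index: IC50 toward rat skeletal myoblast L6 cells (in vitro cytotoxicity, previously published method) divided by IC50 against P. falciparum K1; each IC50 is the mean of two independent assays.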

Plasmodium falciparum [9] = assay: Antiprotozoal activity against erythrocytic stage of chloroquine and pyrimethamine resistant Plasmodium falciparum K1 after 48 hrs by [3H]- hypoxanthine incorporation assay; format: functional

| IC50 (Plasmodium falciparum [1]) [µM] | EC50 ([2]; Homo sapiens, INA-6, 72 h) [µM] | IC50 (Trypanosoma cruzi) [µM] | IC50 [4] [µM] | SMILES | selectivity ratio [3] | IC50 (L6) [µM] | IC50 (Leishmania donovani) [µM] | other results |
| --- | --- | --- | --- | --- | --- | --- | --- | --- |
|  | 1.5 |  |  | COc1cc(C)c(-c2ccc3c(c2O)[C@@H](C)N[C@H](C)C3)c2cccc(O)c12 |  |  |  |  |
|  | 7.5 |  |  | COc1cc(C)c(-c2ccc(O)c3c2C[C@@H](C)N[C@@H]3C)c2cccc(O)c12 [DIONCOPHYLLINE C] |  |  |  | EC50 (PBMC): 9 µM |
|  | 0.8 |  |  | COc1cccc2c(-c3ccc4c(c3O)[C@@H](C)N(C(C)=O)[C@H](C)C4)c(C)cc(OC)c12 [N-ACETYLDIONCOPHYLLINE A] |  |  |  |  |

More lines, now with the values behind:

| SMILES | IC50 (Plasmodium falciparum [1]) [µM] | EC50 ([2]; Homo sapiens, INA-6, 72 h) [µM] | IC50 (Trypanosoma cruzi) [µM] | IC50 [4] [µM] | selectivity ratio [3] | IC50 (L6) [µM] | IC50 (Leishmania donovani) [µM] | other results |
| --- | --- | --- | --- | --- | --- | --- | --- | --- |
| COc1cc2c(c(OC)c1-c1c(C)cc(OC)c3c(OC)cccc13)[C@@H](C)N[C@@H](C)C2 | 0.726 | 4.8 | 12.4 | 0.313 | 41 | 30 | 25.4 |  |
| COc1cccc2c(-c3ccc(O)c4c3C[C@@H](C)N[C@H]4C)c(C)cc(OC)c12 | 0.702 |  | 44.5 | 4.83 | 61.7 | 43.3 | 228 |  |
| COc1ccc(-c2ccc3c(c2O)[C@@H](C)N[C@H](C)C3)c2cc(C)cc(OC)c12 | 0.228 | 2.6 | 26.3 | 8.08 | 17.6 | 4.02 | > 265 | EC50 (PBMC): 19 µM; inhibition of growth at 10 µM (CCRF-CEM [5]): < 50%; IC50 (ADR5000 cell line): 5.31 µM; Ratio IC50 [6]: 2.9; IC50 (CCRF-CEM [7]): 1.86 µM |
| COc1cc2c(c(O)c1-c1c(C)cc(OC)c3c(OC)cccc13)C(C)=N[C@H](C)C2 | 6.51 |  | 104 | 22.7 | 5.4 | 34.9 | 146 |  |
| COc1ccc(-c2ccc(O)c3c2C[C@@H](C)N[C@H]3C)c2cc(C)cc(OC)c12 | 0.09 | 21 | 14.6 | 0.585 | 161 | 14.5 | 107 | EC50 (PBMC): 16 µM; selectivity ratio [8]: 323; IC50 (Plasmodium falciparum [9]): 0.045 µM |
| COc1ccc(-c2ccc3c(c2O)[C@@H](C)N(C)[C@H](C)C3)c2cc(C)cc(OC)c12 | 0.107 | 32 | 55 | 13.7 | 586 | 62.8 | 136 |  |
| N[C@@H](Cc1ccc(N(CCCl)CCCl)cc1)C(=O)O |  | 2 |  |  |  |  |  |  |
| COc1cccc2c(-c3ccc4c(c3O)[C@@H](C)N[C@H](C)C4)c(C)cc(O)c12 (stereo in doubt; M-11) |  |  |  |  |  |  |  | EC50 ([2]; ina-6): 16 µM; EC50 (PBMC): 50 µM |
| COc1cccc2c(-c3ccc4c(c3O)[C@@H](C)N[C@H](C)C4)c(C)cc(O)c12 (stereo in doubt; P-11) |  |  |  |  |  |  |  | EC50 ([2]; ina-6): 2.7 µM |
| O=C(Cn1ccnc1[N+](=O)[O-])NCc1ccccc1 [BENZNIDAZOLE] |  |  | 2.32 |  |  |  |  |  |
| COc1cccc2c(-c3ccc4c(c3O)[C@@H](C)N[C@H](C)C4)c(C)cc(OC)c12 [DIONCOPHYLLINE A] |  | 0.22 |  |  |  |  |  | inhibition of growth at 10 µM (CCRF-CEM [5]): < 50%; IC50 (ADR5000 cell line): 0.52 µM; Ratio IC50 [6]: 2.1; IC50 (CCRF-CEM [7]): 0.243 µM |
| COc1cccc2c1C(=O)c1c(O)c3c(c(O)c1C2=O)C[C@@](O)(C(=O)CO)C[C@@H]3O[C@H]1C[C@H](N)[C@H](O)[C@H](C)O1 [DOXORUBICIN] |  |  |  |  |  |  |  | IC50 (ADR5000 cell line): 30.1 µM; Ratio IC50 [6]: 1769; IC50 (CCRF-CEM [7]): 0.017 µM |

Reference: ChEMBL document CHEMBL4052596, “Dioncophyllines C2, D2, and F and Related Naphthylisoquinoline Alkaloids from the Congolese Liana Ancistrocladus ileboensis with Potent Activities against Plasmodium falciparum and against Multiple Myeloma and Leukemia Cell Lines” (J Nat Prod, 2017)
